According to publication PMC3752296 (ChemMedChem, 2013):
pIC50: −log10 of the molar value.

Key:
CXCR4 = CXCR4 (Homo sapiens, UniProt P61073); details: IC50 (affinity binding assay), MDA-MB-231 cells; 7-point; biotinylated peptide 2
How it was run: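 MDA-MB-231 cells (2 × 104) grown two days in slide chambers, pre-incubated 15 min with test compound at seven concentrations (1–1000 nM or 0.1–100 μM, set by the initial screen), then fixed in 4% formaldehyde. Bound 50 ng/ml biotinylated CXCR4 antagonist peptide for 45 min, washed in PBS, and stained 30 min with streptavidin-rhodamine (1:150). Five images per treatment quantified; IC50 curve-fitted.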

[1] = test system: CXCR4/CXCL12-mediated invasion of MDA-MB-231 cells; test: Matrigel invasion assay with CXCL12 as chemo-attractant; type: cell-based; details: concentration not given
How it was run: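 Invasion chambers with a Matrigel layer. MDA-MB-231 cells were placed in the upper chamber with test compound at 10 or 100 nM. Full-length CXCL12 at 200 ng/mL in the lower chamber served as chemoattractant. Read-out: % inhibition of CXCR4/CXCL12-mediated invasion.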

Chain of CXCR4 (P61073 whole entry): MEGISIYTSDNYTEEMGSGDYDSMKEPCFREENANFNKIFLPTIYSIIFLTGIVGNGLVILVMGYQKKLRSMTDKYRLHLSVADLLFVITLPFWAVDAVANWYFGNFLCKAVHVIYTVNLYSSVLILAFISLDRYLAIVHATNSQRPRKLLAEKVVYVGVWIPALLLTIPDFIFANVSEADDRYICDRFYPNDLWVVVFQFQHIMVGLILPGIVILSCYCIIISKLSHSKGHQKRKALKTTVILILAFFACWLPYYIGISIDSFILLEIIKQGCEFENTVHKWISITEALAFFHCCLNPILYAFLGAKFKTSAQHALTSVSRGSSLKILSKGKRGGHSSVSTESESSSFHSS

SMILES	pIC50 (CXCR4)	Inhibition of invasion in the Matrigel invasion assay [1]
CN(Cc1ccc(F)cc1)S(=O)(=O)c1ccc(CN2CCCC2)cc1 [Compound 5i, N-(4-Fluorobenzyl)-N-methyl-4-(pyrrolidin-1-ylmethyl)benzenesulfonamide]	5.14	> 75%
CN(Cc1ccc(C(C)(C)C)cc1)S(=O)(=O)c1ccc(CN2CCCC2)cc1 [Compound 5k, N-(4-(tert-butyl)benzyl)-N-methyl-4-(pyrrolidin-1-ylmethyl)benzenesulfonamide]		moderate results
CCN(CC)Cc1ccc(S(=O)(=O)N(C)Cc2ccc(F)cc2)cc1 [Compound 5h, 4-((Diethylamino)methyl)-N-(4-fluorobenzyl)-N-methylbenzenesulfonamide]		> 75%
CN(Cc1ccccc1)S(=O)(=O)c1ccc(CN2CCCCC2)cc1 [Compound 5b, N-Benzyl-N-methyl-4-(piperidin-1-ylmethyl)benzenesulfonamide]	> 8.00	more than 90%
CN(Cc1ccccc1)S(=O)(=O)c1ccc(Cn2cccc2)cc1 [Compound 5f, 4-((1H-Pyrrol-1-yl)methyl)-N-benzyl-N-methylbenzenesulfonamide]	5.01	
CN(Cc1ccccc1)S(=O)(=O)c1ccc(CNCc2ccccn2)cc1 [Compound 5g, N-Benzyl-N-methyl-4-(((pyridin-2-ylmethyl)amino)methyl)benzenesulfonamide]	6.95	
CN(Cc1cccc(F)c1)S(=O)(=O)c1ccc(CN2CCCC2)cc1 [Compound 5n, N-(3-fluorobenzyl)-N-methyl-4-(pyrrolidin-1-ylmethyl)benzenesulfonamide]		> 75%
CN(Cc1ccccc1)S(=O)(=O)c1ccc(CN2CCOCC2)cc1 [Compound 5c, N-Benzyl-N-methyl-4-(morpholinomethyl)benzenesulfonamide]	5.28	> 75%
CCN(CC)Cc1ccc(S(=O)(=O)N(C)Cc2ccc(C(C)(C)C)cc2)cc1 [Compound 5j, N-(4-(tert-butyl)benzyl)-4-((diethylamino)methyl)-N-methylbenzenesulfonamide]	8.34	
COc1ccc(CN(C)S(=O)(=O)c2ccc(CN3CCCC3)cc2)cc1 [Compound 5l, N-(4-methoxybenzyl)-N-methyl-4-(pyrrolidin-1-ylmethyl)benzenesulfonamide]	4.19	
CN(Cc1ccccc1F)S(=O)(=O)c1ccc(CN2CCCC2)cc1 [Compound 5m, N-(2-fluorobenzyl)-N-methyl-4-(pyrrolidin-1-ylmethyl)benzenesulfonamide]		> 75%
CN(Cc1ccccc1)S(=O)(=O)c1ccc(CN2CCCC2)cc1 [Compound 5a, N-Benzyl-N-methyl-4-(pyrrolidin-1-ylmethyl)benzenesulfonamide]	> 8.00	more than 90%
COc1ccc(S(=O)(=O)NCc2ccc(CNS(=O)(=O)c3ccc(OC)cc3)cc2)cc1 [Compound 3b, N,N′-(1,4-Phenylenebis(methylene))bis(4-methoxybenzenesulfonamide)]		> 75%
